Data: ChEMBL document CHEMBL2169772, “Discovery of (2S)-1-[4-(2-{6-amino-8-[(6-bromo-1,3-benzodioxol-5-yl)sulfanyl]-9H-purin-9-yl}ethyl)piperidin-1-yl]-2-hydroxypropan-1-one (MPC-3100), a purine-based Hsp90 inhibitor” (J Med Chem, 2012)
In brackets after ≈: the same amount, converted by molar mass. Activity calls are given as the source filed them. The rule behind the calls is not given here.

What was measured:
[1] = Oral bioavailability in Swiss nude mouse at 10 mg/kg by LC-ESI-MS/MS method; type: ADME, organism-based; settings: in vivo
Summary of the method: (§1)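 Mice dosed by oral gavage, vehicle DMA/PEG300/EtOH/H2O (3/40/12/45, v/v/v/v). Blood drawn by cardiac puncture into EDTA plasma. Three or five animals per time point. Plasma precipitated with acetonitrile plus internal standard. Quantified by LC-ESI-MS/MS against a 10–10 000 ng/mL standard curve with QC samples. Noncompartmental analysis.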

MV4-11 = experiment: Cytotoxicity against human MV4-11 cells assessed as inhibition of tumor growth incubated for 72 hrs by luminometry; type: functional, cell-based; settings: MV4-11, 72 h
Summary of the method: (§2)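 Cells seeded at 5000 per well in DMEM with 10% serum and left overnight. Compound added from DMSO dilutions (0.4% DMSO final) for 72 h. After 5 min at room temperature, ATPLite two-step lysis and substrate added, 5 min incubation, then luminescence read. Values are the mean of at least two experiments.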

[2] = Tmax in Swiss nude mouse at 10 mg/kg, po by LC-ESI-MS/MS method; type: ADME, organism-based; parameters: dose 10 mg/kg, route oral; settings: in vivo; summary of the method: as §1
[3] = Cmax in Swiss nude mouse at 100 mg/kg, po by LC-ESI-MS/MS method; type: ADME, organism-based; parameters: dose 100 mg/kg, route oral; settings: in vivo
Summary of the method: (§3)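 Single oral gavage in mice, vehicle 40% Captisol in phosphate buffer. EDTA plasma from cardiac puncture. Acetonitrile precipitation with internal standard, then LC-ESI-MS/MS quantitation against a 10–10 000 ng/mL standard curve. Cmax and AUC by noncompartmental analysis.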

Mus musculus [4] = experiment: Toxicity in nude mouse xenografted with human NCI-N87 cells assessed as effect on body weight at 50 mg/kg, po qd for 22 days measured twice a week; type: organism-based; parameters: dose 50 mg/kg, route oral; settings: in vivo, 528 h
Summary of the method: (§4)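 Female nude mice (Crl:NU-Fox1nu) implanted subcutaneously in the right flank with 5 million NCI-N87 cells. At median tumor volume of roughly >100 mm3, randomized to 5 cohorts of 10. Dosed orally once daily for 22 days with vehicle (40% w/w Captisol) or 50, 75, 125 or 200 mg/kg. Tumor size and body weight measured at least twice weekly.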

NCI-N87 [5] = experiment: Antitumor activity against human NCI-N87 cells xenografted in nude mouse assessed as tumor regression at 125 mg/kg, po qd for 22 days measured twice a week; settings: 528 h
Heat shock protein HSP90 [6] = target: T1, Heat shock protein HSP90 (Homo sapiens, UniProt P07900+P08238); experiment: Inhibition of human HSP90 in DU145 cells assessed as induction of HSP70 incubated for 24 hrs by Western blot method; type: cell-based; settings: DU-145
Summary of the method: (§5)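 Cells exposed to a range of concentrations for 24 h. Lysates analyzed by Western blot with Her2-, Hsp70- and Akt-specific antibodies.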

Heat shock protein HSP90 [7] = target: T1, Heat shock protein HSP90; experiment: Inhibition of human HSP90 in DU145 cells assessed as degradation of Her2 incubated for 24 hrs by Western blot method; type: cell-based; summary of the method: as §5
[8] = Oral bioavailability in Swiss nude mouse at 100 mg/kg administered using captisol and phosphate buffer system formulation by LC-ESI-MS/MS method; settings: in vivo
[9] = Permeability of the compound after 30 mins by PAMPA; type: ADME; settings: read-out: permeability
Summary of the method: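 Double-sink PAMPA with donor solutions at pH 5.0, 6.2 and 7.4. Filter coated with phospholipid in dodecane. Sandwich incubated 30 min at 37 °C with stirring equivalent to a 40 μm aqueous boundary layer. Permeability calculated from UV spectra at 250–490 nm. Verapamil run as positive control.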

OVCAR-8 = experiment: Cytotoxicity against human OVCAR8 cells assessed as inhibition of tumor growth incubated for 72 hrs by luminometry; type: functional, cell-based; settings: OVCAR-8, 72 h; summary of the method: as §2
Heat shock protein HSP90 [10] = target: T1, Heat shock protein HSP90; experiment: Inhibition of human HSP90 in HCT116 cells assessed as degradation of Her2 incubated for 24 hrs by Western blot method; type: cell-based; summary of the method: as §5
Mus musculus [11] = experiment: Toxicity in nude mouse xenografted with human NCI-N87 cells assessed as effect on body weight at 125 mg/kg, po qd for 22 days measured twice a week; type: organism-based; parameters: dose 125 mg/kg, route oral; settings: in vivo, 528 h; summary of the method: as §4
Mus musculus [12] = experiment: Hepatic clearance in Swiss nude mouse at 2.5 mg/kg, iv by LC-ESI-MS/MS method; type: ADME, organism-based, Liver; parameters: dose 2.5 mg/kg, route intravenous; settings: in vivo
Summary of the method: (§6)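 Intravenous dose in mice, vehicle DMA/PEG300/EtOH/H2O 3/40/12/45. Sampling at 5, 15, 30, 60, 120, 240, 480 and 720 min, three or five animals per time point. Cardiac-puncture EDTA plasma. Acetonitrile protein precipitation with internal standard, then LC-ESI-MS/MS (10–10 000 ng/mL curve). Parameters by noncompartmental fit.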

[13] = Solubility of compound in phosphate buffer at pH 7.4; type: physicochemical
LNCaP = experiment: Cytotoxicity against human LNCAP cells assessed as inhibition of tumor growth incubated for 72 hrs by luminometry; type: functional, cell-based; summary of the method: as §2
[14] = Volume of distribution in Swiss nude mouse at 2.5 mg/kg, iv by LC-ESI-MS/MS method; type: ADME, organism-based; parameters: dose 2.5 mg/kg, route intravenous; settings: in vivo; summary of the method: as §6
Mus musculus [15] = experiment: Toxicity in nude mouse xenografted with human NCI-N87 cells assessed as effect on body weight at 200 mg/kg, po qd for 22 days measured twice a week; type: organism-based; parameters: dose 200 mg/kg, route oral; settings: in vivo, 528 h; summary of the method: as §4
[16] = AUC in Swiss nude mouse at 2.5 mg/kg, iv by LC-ESI-MS/MS method; type: ADME, organism-based; parameters: dose 2.5 mg/kg, route intravenous; settings: plasma; summary of the method: as §6
NCI-N87 [17] = experiment: Antitumor activity against human NCI-N87 cells xenografted in nude mouse assessed as tumor regression at 200 mg/kg, po qd for 22 days measured twice a week; settings: 528 h
Heat shock protein HSP90 [18] = target: T1, Heat shock protein HSP90; experiment: Inhibition of human HSP90 in NCI-N87 cells assessed as degradation of Her2 incubated for 24 hrs by Western blot method; type: cell-based; summary of the method: as §5
DU-145 = experiment: Cytotoxicity against human DU145 cells assessed as inhibition of tumor growth incubated for 72 hrs by luminometry; type: functional, cell-based; settings: DU-145, 72 h; summary of the method: as §2
Mus musculus [19] = experiment: Inhibition of HSP90 in human NCI-N87 cells xenografted nude mouse tumor assessed as induction of HSP70 mRNA expression at 50 to 200 mg/kg, po qd for 22 days; type: functional, organism-based
Mus musculus [20] = experiment: Toxicity in nude mouse xenografted with human NCI-N87 cells assessed as effect on body weight at 75 mg/kg, po qd for 22 days measured twice a week; type: organism-based; parameters: dose 75 mg/kg, route oral; settings: in vivo, 528 h; summary of the method: as §4
HCT-116 = experiment: Cytotoxicity against human HCT116 cells assessed as inhibition of tumor growth incubated for 72 hrs by luminometry; type: functional, cell-based; settings: HCT-116, 72 h; summary of the method: as §2
Heat shock protein HSP90 [21] = target: T1, Heat shock protein HSP90; experiment: Inhibition of human HSP90 using BODIPY labelled geldanamycin as substrate by fluorescence polarization assay; type: protein assay
A549 = experiment: Cytotoxicity against human A549 cells assessed as inhibition of tumor growth incubated for 72 hrs by luminometry; type: functional, cell-based; settings: A549, 72 h; summary of the method: as §2
[22] = AUC in Swiss nude mouse at 100 mg/kg, po by LC-ESI-MS/MS method; type: ADME, organism-based; parameters: dose 100 mg/kg, route oral; settings: plasma; summary of the method: as §3
HT-29 = experiment: Cytotoxicity against human HT-29 cells assessed as inhibition of tumor growth incubated for 72 hrs by luminometry; type: functional, cell-based; settings: HT-29, 72 h; summary of the method: as §2
Mus musculus [23] = experiment: Inhibition of HSP90 in human NCI-N87 cells xenografted nude mouse liver assessed as induction of HSP70 mRNA expression at 50 to 200 mg/kg, po qd for 22 days; type: functional, organism-based

bioavailability [1]: 38%
Tmax [2]: 15 min
Cmax [3]: 13100 ng/mL
inhibition (Heat shock protein HSP90 [6]): Dose-dependent effect
inhibition (Heat shock protein HSP90 [7]; DU-145): Dose-dependent effect
IC50 (Heat shock protein HSP90 [7]; du-145): 0.1 µM
bioavailability [8]: > 50%
Papp at 0.5 h [9]: > 350 ×10⁻⁶ cm/s
inhibition (Heat shock protein HSP90 [10]; HCT-116): Dose-dependent effect
IC50 (Heat shock protein HSP90 [10]; hct-116): 0.1 µM
CLH (Mus musculus [12]): 1187 mL/h/kg
solubility [13]: 20 µM (≈ 11 µg/mL)
Vd [14]: 2.44 L/kg
AUC [16]: 2110 ng·h/mL
IC50 (Heat shock protein HSP90 [18]): 0.1 µM
inhibition (Heat shock protein HSP90 [18]): Dose-dependent effect
IC50 (Heat shock protein HSP90 [21]): 0.14 µM
AUC [22]: 81800 ng·h/mL
Compound: C[C@H](O)C(=O)N1CCC(CCn2c(Sc3cc4c(cc3Br)OCO4)nc3c(N)ncnc32)CC1
IC50 (MV4-11): 250 nM
Activity (Mus musculus [4]): Non-toxic
tumor regression at 125 mg/kg (NCI-N87 [5]): 10%
IC50 (OVCAR-8): 490 nM
Activity (Mus musculus [11]): Non-toxic
IC50 (LNCaP): 510 nM
Activity (Mus musculus [15]): Non-toxic
tumor regression at 200 mg/kg (NCI-N87 [17]): 48%
IC50 (DU-145): 530 nM
inhibition (Mus musculus [19]): Active
Activity (Mus musculus [20]): Non-toxic
IC50 (HCT-116): 540 nM
IC50 (A549): 770 nM
IC50 (HT-29): 420 nM
inhibition (Mus musculus [23]): Active
